Like-named read-outs stand apart in the source and are kept apart here.
Experiments:
[1] = biological target: T1, TNAP (Homo sapiens, UniProt P05186); conditions: ref Fishman and Sie, 1971; Van Belle, 1976; Farley et al., 1980; cited from earlier work
T1 sequence (P05186 18-501 limits assumed): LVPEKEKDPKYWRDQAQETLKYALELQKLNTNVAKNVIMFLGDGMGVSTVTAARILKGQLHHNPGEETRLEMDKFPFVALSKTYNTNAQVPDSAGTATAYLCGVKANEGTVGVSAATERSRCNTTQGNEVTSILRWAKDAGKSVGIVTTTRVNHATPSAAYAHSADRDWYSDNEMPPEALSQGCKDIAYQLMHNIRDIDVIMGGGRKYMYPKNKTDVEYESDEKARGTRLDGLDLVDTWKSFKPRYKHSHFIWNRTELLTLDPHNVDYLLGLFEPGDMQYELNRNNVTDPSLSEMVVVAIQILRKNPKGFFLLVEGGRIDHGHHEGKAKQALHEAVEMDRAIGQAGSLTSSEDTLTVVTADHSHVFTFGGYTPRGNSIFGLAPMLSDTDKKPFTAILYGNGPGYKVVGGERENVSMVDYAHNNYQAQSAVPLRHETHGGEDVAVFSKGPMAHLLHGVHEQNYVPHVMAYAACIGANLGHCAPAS

[2] = biological target: T2, IAP (Homo sapiens, UniProt P09923); test: Luminescent IAP selectivity assay; assay type: biochemical; conditions: read-out: SDCCG panel IC50 IAP, […] CDP-star
T2 sequence (P09923 20-503 limits assumed): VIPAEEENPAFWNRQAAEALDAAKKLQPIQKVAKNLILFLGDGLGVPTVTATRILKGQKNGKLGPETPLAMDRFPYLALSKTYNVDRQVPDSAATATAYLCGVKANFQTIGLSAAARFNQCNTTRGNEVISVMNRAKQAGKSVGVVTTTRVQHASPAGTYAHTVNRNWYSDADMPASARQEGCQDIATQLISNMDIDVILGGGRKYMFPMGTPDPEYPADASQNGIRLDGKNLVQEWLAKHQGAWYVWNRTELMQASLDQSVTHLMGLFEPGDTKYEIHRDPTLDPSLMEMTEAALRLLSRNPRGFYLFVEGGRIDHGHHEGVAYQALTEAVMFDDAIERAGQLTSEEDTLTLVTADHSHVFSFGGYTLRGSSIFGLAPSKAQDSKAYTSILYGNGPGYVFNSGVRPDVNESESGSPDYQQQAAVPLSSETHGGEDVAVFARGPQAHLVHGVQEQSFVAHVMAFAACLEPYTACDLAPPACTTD

[3] = biological target: T1, TNAP; assay type: biochemical; conditions: for MOI vs CDP*: mode of inhibition with respect to CDP-star (UC uncompetitive, C competitive); for MOI vs DEA: mode of inhibition with respect to DEA (C competitive, NC non-competitive)
[4] = biological target: PLAP (Homo sapiens, UniProt P05187); test: Luminescent PLAP selectivity assay; assay type: biochemical; conditions: read-out: SDCCG panel IC50 PLAP, 85 µM CDP-star
Chain of PLAP (P05187 23-506 limits assumed): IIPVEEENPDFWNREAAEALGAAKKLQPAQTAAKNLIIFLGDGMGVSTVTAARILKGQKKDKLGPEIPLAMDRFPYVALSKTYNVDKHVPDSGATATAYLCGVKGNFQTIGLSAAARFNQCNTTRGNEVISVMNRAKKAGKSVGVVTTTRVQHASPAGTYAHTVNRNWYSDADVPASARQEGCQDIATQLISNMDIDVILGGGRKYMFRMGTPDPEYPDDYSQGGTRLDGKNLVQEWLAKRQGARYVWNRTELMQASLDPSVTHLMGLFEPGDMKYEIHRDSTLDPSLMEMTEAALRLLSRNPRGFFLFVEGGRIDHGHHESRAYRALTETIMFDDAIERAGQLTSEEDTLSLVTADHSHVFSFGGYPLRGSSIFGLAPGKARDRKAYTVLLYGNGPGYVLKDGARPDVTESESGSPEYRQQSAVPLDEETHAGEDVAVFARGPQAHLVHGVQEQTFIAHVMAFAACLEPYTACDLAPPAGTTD
How it was run: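 Run as an analogue of the luminescent TNAP assay: CDP-star held at the PLAP Km. The TNAP version used 100 mM DEA-HCl pH 9.8, 1 mM MgCl2 and 20 uM ZnCl2, with luminescence read after 30 min at room temperature. Percent inhibition was computed against negative and positive control wells. Dose-response data were fitted to the Hill equation for IC50, excluding nephelometrically precipitating concentrations.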

[5] = biological target: T1, TNAP; test: Luminescent TNAP assay with CDP-star substrate; assay type: biochemical
[6] = biological target: T1, TNAP; test: Colorimetric TNAP assay, pNPP substrate, absorbance at 405 nm; assay type: biochemical; conditions: colorimetric assays, 1 M DEA, compared with luminescent assay
[7] = read-out: IC50 SAR-Lumi, dry powder compounds, 100 mM DEA
[8] = read-out: SDCCG panel IC50 TNAP

| Compound | Mode of inhibition of TNAP by known inhibitors [1] | IC50 [2] | MOI vs CDP* [3] | MOI vs DEA [3] | IC50 [4] | IC50 [5, 7] | IC50 [5, 8] | Activity in the colorimetric assay [6] |
| --- | --- | --- | --- | --- | --- | --- | --- | --- |
| NC(N)=NCCCC[C@H](N)C(=O)O [L-homoarginine] | inhibited uncompetitively |  |  |  |  |  |  |  |
| O=C(O)c1cc(-c2ccccc2Cl)n[nH]1 [MLS-0005718] |  | 43500 nM | competitive with CDP-star | competitive mechanism | > 100000 nM | 743 nM | 743 nM |  |
| COc1ccc(OC)c(S(=O)(=O)Nc2cnc3ccccc3c2)c1 [MLS-0038949] |  |  |  |  | > 100000 nM |  |  |  |
| c1ccc([C@H]2CN3CCSC3=N2)cc1 [levamisole] | inhibited uncompetitively |  |  |  |  |  |  |  |
| O=c1cc(-c2cccc3ccccc23)[nH][nH]1 [MLS-0039961] |  | > 100000 nM | competitive with CDP-star | non-competitive | > 100000 nM | 4620 nM |  |  |
| COc1ccc(OC)c(S(=O)(=O)Nc2ccc(O)c(Sc3ncn[nH]3)c2)c1 [MLS-0043574] |  |  |  |  |  |  |  | inactive |
| COc1ccc(C)cc1S(=O)(=O)Nc1cccnc1 [MLS-0010847] |  | > 100000 nM |  |  | > 100000 nM | 926 nM | 926 nM |  |
| O=C1C2CC=CCC2C(=O)N1c1n[nH]c(Cc2ccccc2)n1 (stereo not shown) [MLS-0067142] |  | 539 nM | competitive with CDP-star | competitive mechanism | 3140 nM | 186 nM | 186 nM |  |
